# Screening data: PubChem, Broad Institute
# SIRT5 inh: SIRT5 desuccinylase inhibitors, primary screen, biochemical, fluorescence imaging, single point, set 5; NAD-dependent protein deacylase sirtuin-5, mitochondrial (Homo sapiens), Q9NXA8; Purified SirT5, succinyl-peptide AMC, trypsin-coupled fluorescence; inhibition, % at 15 µM; hit rate 1.1% among 330,000; AID 652115, 2013; in the data active = inhibition above about 15%; inconclusive = no clear call, values can overlap the other calls
# Target sequence (Q9NXA8 whole entry, looked up): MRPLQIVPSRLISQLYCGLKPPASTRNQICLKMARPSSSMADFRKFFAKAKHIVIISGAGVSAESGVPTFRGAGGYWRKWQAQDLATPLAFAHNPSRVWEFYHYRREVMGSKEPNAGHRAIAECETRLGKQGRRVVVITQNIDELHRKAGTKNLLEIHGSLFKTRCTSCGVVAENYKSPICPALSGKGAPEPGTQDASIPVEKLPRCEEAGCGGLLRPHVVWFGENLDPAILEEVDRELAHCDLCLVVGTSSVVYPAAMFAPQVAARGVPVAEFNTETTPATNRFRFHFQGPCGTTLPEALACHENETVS
# E-selectin induc: E-selectin induction in HUVECs, primary screen, imaging, HUVEC, immunofluorescence imaging, single point; P16581; normalized: neutral wells 0, TNF-alpha wells 100; activation, % at 7.58 µM; hit rate 0.37% among 260,000; AID 686992, 2013;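 active = mean E-selectin-positive cell signal at least 10% of the positive control, reached in at least 60% of replicates, without over 20% cell loss; inconclusive = no rule given, readout overlaps actives, possibly toxicity-flagged; inactive = the rest, including those meeting only one limit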
#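 System: HUVEC, human umbilical vein endothelial cells; quantity: 3,000 cells/well; buffer or medium: EGM-2 medium, gelatin-coated wells; dosing: single-point compound dose; detection: immunofluorescence imaging; evaluation: % PE-positive cells; benchmarks: TNF-alpha, DMSO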
# DENV2 CPE rescue: inhibitors of DENV2 cytopathic effect, primary screen, cell-based, plate reader, single concentration | DENV2-infected cells, cytopathic effect rescue | CPE inhibition, % at 9.99 µM | hit rate 1.7% among 350,000; in the data active = CPE inhibition above about 20%, passing the limit was not always enough; inconclusive = no clear call, values can overlap the other calls; tested in BHK-21 cells;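 note: 0% = median of neutral control wells and 100% = median of positive control wells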
# * hit, by the source's call; ? = inconclusive; / = no result given. An excerpt weighted towards active compounds, which were near 2.8% of everything screened.
SMILES,SIRT5 inh,E-selectin induc,DENV2 CPE rescue
C[C@@H]1CCCCO[C@H](CN(C)S(=O)(=O)c2ccc(F)cc2)[C@@H](C)CN([C@@H](C)CO)C(=O)c2cc(NS(=O)(=O)c3ccc(Cl)cc3)ccc2O1,17*,0,13
C[C@@H]1CN([C@@H](C)CO)C(=O)c2cc(NC(=O)c3ccccc3)ccc2O[C@@H](C)CCCCO[C@@H]1CN(C)C(=O)CCCN(C)C,-5,1,-5
COc1ccc2c3c([nH]c2c1)[C@@H](CO)N(C(=O)Nc1ccccc1F)CC31CCN(C(=O)c2ccccc2F)CC1,/,0,-8
CC(C)(C)OC(=O)N(Cc1ccccc1)Cc1ccccc1OCc1ccc(NC(=O)C2CCC2)cc1,1,0,28*
CSc1ccc(CN(C)CC(=O)Nc2ccccc2C(=O)NC2CC2)cc1,-2,-2,?
O=C(c1ccc(F)cc1)N1CCCCN2[C@H](CO)[C@H](c3ccc(C#CC4(O)CCCC4)cc3)[C@@H]2C1,-2,0,9
O=C(Nc1ccc2c(c1)[C@@H]1C[C@@H](CC(=O)N3CCCCC3)O[C@@H](CO)[C@@H]1O2)NC1CCCC1,0,0,10
Cc1ccc(/C=N/NC(=O)c2cc3c(ccc4ccccc43)o2)o1,1,0,-2
CCCC(=O)Nc1ccc2c(c1)C(=O)N(C)C[C@@H](OC)[C@H](C)CN(C(=O)CN1CCOCC1)[C@H](C)CO2,4,0,2
Cc1ccc(S(=O)(=O)N(C)C[C@@H]2OCCCC[C@H](C)Oc3ccc(NS(=O)(=O)c4ccc(F)cc4)cc3C(=O)N([C@H](C)CO)C[C@@H]2C)cc1,26*,0,8
C[C@@H]1CN([C@H](C)CO)C(=O)CCCn2nncc2CO[C@@H]1CN(C)S(=O)(=O)c1ccccc1,-1,0,?
COc1ccc(S(=O)(=O)Nc2ccc3c(c2)C(=O)N([C@H](C)CO)C[C@H](C)[C@H](CN(C)Cc2ccncc2)OCCCC[C@@H](C)O3)cc1,0,0,22*
CCCNC(=O)N1CC2(C1)CN(C(=O)CC1CC1)[C@H](CO)c1[nH]c3cc(OC)ccc3c12,/,0,-13
CC(C)(C)OC(=O)N(CCc1ccccc1)Cc1ccccc1OCc1ccc(NC(=O)C2CCC2)cc1,-1,/,-10
CO[C@H]1CN(C)C(=O)c2cc(NC(=O)C3CCC3)ccc2OC[C@H](C)N(Cc2ccncc2)C[C@H]1C,-4,0,-9
Cc1[nH]c2ccccc2c1/C=N/NC(=O)c1cccc([N+](=O)[O-])c1,0,57*,1
COCC(=O)N(C)C[C@H]1Oc2cc(C#CC(C)C)ccc2S(=O)(=O)N([C@@H](C)CO)C[C@H]1C,/,-5,-3
CCC(=O)N(C)C[C@H]1[C@@H](c2ccc(-c3ccccc3F)cc2)[C@@H](CO)N1C(C)=O,4,0,4
O=C(C[C@@H]1C[C@H]2c3cc(NS(=O)(=O)c4ccc(F)cc4)ccc3O[C@H]2[C@H](CO)O1)NCc1ccc(-c2ccccc2)cc1,20*,0,-2
COc1ccc(CN(C)C[C@H]2Oc3ccc(NC(=O)C4CC4)cc3CC(=O)N([C@H](C)CO)C[C@@H]2C)cc1,2,1,79*
COC(=O)C[C@H]1C[C@@H]2c3cc(NC(=O)CC4CC4)ccc3O[C@@H]2[C@H](CO)O1,-5,0,3
CC1(c2nnc(Cc3ccccc3)o2)CC(c2ccc([N+](=O)[O-])cc2)=NO1 (stereo not drawn),6,0,31*
COc1ccc2c3c(n(C)c2c1)[C@@H](CO)N(Cc1cccnc1)CC31CCN(C(=O)c2cccnc2)CC1,1,0,2
CCC(=O)Nc1ccc2c(c1)OC[C@H](C)N(CC1CC1)C[C@H](C)[C@@H](OC)CN(C)C2=O,0,0,-9
C[C@H]1CN([C@@H](C)CO)C(=O)c2cccc(NC(=O)c3ccncc3)c2O[C@H]1CN(C)S(C)(=O)=O,0,/,6
SMILES,SIRT5 inh,E-selectin induc,DENV2 CPE rescue
C[C@H](CO)N1C[C@H](C)[C@@H](CN(C)S(=O)(=O)c2cccc(F)c2)OCc2cnnn2CCCC1=O,-6,0,-8
C[C@@H]1CN([C@H](C)CO)C(=O)c2cc(NS(=O)(=O)c3ccc(F)cc3)ccc2O[C@@H](C)CCCCO[C@H]1CN(C)S(=O)(=O)c1ccc(Cl)cc1,0,/,11
CCNC(=O)C[C@H]1C=C[C@@H](NC(=O)C2CC2)[C@@H](CO)O1,2,0,0
O=C(NCCCN1CCOCC1)c1ccc2c(c1)N(Cc1cccc(Cl)c1)C(=O)CS2,-1,/,-2
C[C@@H]1CN([C@H](C)CO)S(=O)(=O)c2ccc(C#CC3CC3)cc2O[C@@H]1CN(C)Cc1ccccc1F,8,0,-5
Cc1ccccc1-c1csc(C(C)(O)c2ccccc2)n1 (stereo not drawn),0,0,31*
CNC[C@H]1Oc2cc(-c3ccncc3)ccc2S(=O)(=O)N([C@@H](C)CO)C[C@H]1C,-4,0,0
CCCCCc1c(-c2ccc(OC)cc2)ncn1CCc1ccccc1OC,/,0,-7
COCC(=O)Nc1ccc2c(c1)OC[C@H](C)N(Cc1cccc(F)c1)C[C@H](C)[C@@H](OC)CN(C)C2=O,-10,0,25*
CN(C)CC(=O)Nc1ccc2c(c1)[C@H]1C[C@@H](CC(=O)NCc3cccc(F)c3)O[C@@H](CO)[C@H]1O2,2,0,-7
C[C@@H]1CN([C@@H](C)CO)C(=O)c2ccccc2-c2ccccc2CO[C@@H]1CN(C)Cc1ccc2c(c1)OCO2,3,-4,-1
COCCN(C[C@@H]1[C@@H](c2ccccc2)[C@H](CO)N1C(C)=O)C(=O)c1ccncc1,0,0,24*
C[C@H](CO)N1C[C@H](C)[C@H](CN(C)C(=O)C2CCCCC2)Oc2ncc(C#CC(C)(C)O)cc2C1=O,/,1,/
Cc1ccc(C)c(S(=O)(=O)Nc2ccccc2C(=O)Nc2ccc(S(=O)(=O)Nc3ncccn3)cc2)c1,19*,0,17
C[C@@H]1CN([C@H](C)CO)C(=O)Cc2cc(NS(=O)(=O)c3ccc(Cl)cc3)ccc2O[C@@H]1CN(C)Cc1ccc(Oc2ccccc2)cc1,11,0,6
O=C(Cn1ccc(NC(=O)OCc2ccccc2)nc1=O)NCCCN1CCCC1=O,/,0,114*
C[C@@H]1CN([C@H](C)CO)C(=O)Cc2cc(NS(=O)(=O)c3ccc(F)cc3)ccc2O[C@H]1CN(C)Cc1ccc(C(F)(F)F)cc1,23*,0,-12
C/C=C/c1ccc2c(c1)O[C@H](CN(C)S(=O)(=O)c1ccc(C)cc1)[C@H](C)CN([C@H](C)CO)S2(=O)=O,0,0,20*
COc1ccc(CN2C[C@H](C)[C@@H](OC)CN(C)C(=O)c3cc(NC(=O)c4nc5ccccc5s4)ccc3OC[C@H]2C)cc1,/,0,8
Cc1ccc(OCCNC(=O)c2cccc(S(=O)(=O)NCc3ccccc3)c2)cc1,1,/,7
COc1cccc(-c2ccc([C@H]3[C@H](CO)N(C(=O)C4CC4)C34CN(C(C)=O)C4)cc2)c1,-3,0,2
CCOC(=O)c1ccc(NC(=O)c2nc[nH]c2C(=O)NC[C@@H](C)O)cc1,4,1,-1
COC(=O)[C@@]1(Cc2ccc(F)cc2)[C@H]2c3cc(C(=O)N(C)C)n(Cc4ccc(C)o4)c3C[C@H]2CN1C(=O)c1ccccc1,/,86*,2
Cc1ccc([C@H]2C[C@H](n3cc(COC(=O)c4ccccc4)nn3)[C@@H](O)CN2C(=O)C2CCCCC2)cc1,-1,0,52*
C[C@@H]1CN([C@@H](C)CO)C(=O)Cc2cc(NS(C)(=O)=O)ccc2O[C@@H]1CN(C)Cc1ccc(C(=O)O)cc1,-2,0,0
O=C1[C@H](Cc2ccccc2)NCC=CC[C@H](c2ccc(Cl)cc2)N1Cc1ccc(Cl)cc1,/,0,2
